Assay outcomes deposited in PubChem by The Scripps Research Institute Molecular Screening Center.
A selection: hits, their analogues and other compounds. The true share with any hit is near 0.75%.
ASAP1 inh: blocks human ASAP1-stimulated Arf1 GTP hydrolysis. Q9ULH1. GDP FP detection. inhibition, % at 16.5 µM. 0.19% of 360,000 active; in the data active means inhibition above about 25%
EBNA-1 inh: blocks EBNA-1 binding to DNA; inhibition, % at 14.8 µM; 0.34% of 300,000 active; EBNA-1 DNA binding, fluorescence polarization; in the data active means inhibition above about 28%
ZTA counter: ZTA (EBV) inhibition in EBNA-1 counter-screen. P03206. ZTA-DNA binding, fluorescence polarization. inhibition, % at 11 µM. 0.15% of 320,000 active; in the data active means inhibition above about 33%
Target sequence (P03206 whole entry, looked up): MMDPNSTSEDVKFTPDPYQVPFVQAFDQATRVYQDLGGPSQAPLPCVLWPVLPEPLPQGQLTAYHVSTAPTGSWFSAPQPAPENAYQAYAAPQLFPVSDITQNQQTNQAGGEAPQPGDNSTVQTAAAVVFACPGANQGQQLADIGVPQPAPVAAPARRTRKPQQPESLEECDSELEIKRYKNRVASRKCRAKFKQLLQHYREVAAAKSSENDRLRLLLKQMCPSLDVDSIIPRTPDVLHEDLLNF
ARFGAP1 inhibitor: rat ARFGAP1 inhibition; inhibition, % at 16.5 µM; Arfgap1-stimulated ARF1 GTP hydrolysis, GDP FP detection; AID 651572; Q62848; 0.26% of 360,000 active;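 active means inhibition above a per-plate limit, mean inhibition of low control wells plus 3 SD, cut at about 25% in these data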
Target sequence (Q62848 1-136 limits assumed): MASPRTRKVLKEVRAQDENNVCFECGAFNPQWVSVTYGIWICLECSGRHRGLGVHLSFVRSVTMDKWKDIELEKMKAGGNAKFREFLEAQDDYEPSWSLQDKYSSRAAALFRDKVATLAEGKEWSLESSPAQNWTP
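System: truncated rat Arfgap1 GAP domain / Benchmarks: high control wells lacking Arfgap1, low control full reaction with DMSO / Times: compound-enzyme preincubation 20 min, reaction 120 min, detection 60 min, 25 °C / Repeats: one replicate per compound / Also added: human ARF1(Δ1-17)-GTP substrate / Measured by: Tracer-displacement fluorescence polarization with EDTA stop, 620/688 nm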
ARFGAP1 confirm: confirmation of rat ARFGAP1 inhibitors; shares compounds with ARFGAP1 inhibitor; ARFGAP1-stimulated ARF1 GTP hydrolysis, GDP tracer FP; inhibition, % at 16.5 µM; 30% of 890 active;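 active means average inhibition over triplicates above the hit cutoff set in the earlier primary screen, cut at about 25% in these data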
Large screens that a line does not name were inactive (follow-up assays come after a bar, where shown).

COCc1cc(N2CCN(C(=O)OC(C)(C)C)C[C@H]2C)ccc1N1CC[C@@H](O)C1	none (no result: EBNA-1 inh, ZTA counter)
CCOC(=O)N(C)[C@H]1C[C@H]2c3[nH]c4ccccc4c3CCN2C(=O)[C@H]1[C@H](C)O	none (no result: EBNA-1 inh, ZTA counter)
CCCOc1ccc(C(=O)Nc2ccc(S(=O)(=O)N3C[C@@H]4C[C@@H](C3)c3cccc(=O)n3C4)cc2)cc1	ARFGAP1 inhibitor 25 (no result: EBNA-1 inh) | ARFGAP1 confirm inactive
CCCCCCCCN1C(=O)[C@@H](CC(=O)NCc2cccc(C(F)(F)F)c2)C[C@@]2(C(=O)OC)C1=C[C@H](C1CCCC1)O[C@@H]2C	none (no result: EBNA-1 inh, ZTA counter)
Cc1ccc2nc(Nc3nc(CSc4nc5ccccc5s4)cc(=O)[nH]3)nc(C)c2c1	ARFGAP1 inhibitor 25 | ARFGAP1 confirm inactive
C[C@H]1CN([C@@H](C)CO)C(=O)CCCn2cc(nn2)CO[C@@H]1CN(C)C(=O)c1ccc2ccn(C)c2c1	none (no result: EBNA-1 inh, ZTA counter)
CCOC(=O)CN1Cc2cccc(C(=O)O)c2C1=O	ARFGAP1 inhibitor 25 | ARFGAP1 confirm inactive
COc1cc2c3nnc(-c4ccccc4)c-3cn(Cc3ccc(F)cc3)c2cc1OC	none
C/C(=N\N=C(/N)SC1CC(=O)N(c2ccccc2)C1=O)c1cccs1 (configuration not stated)	none
Cc1nn(-c2ccccc2)c(N2CCCC2)c1/C=N/NC(=S)Nc1cc(C(F)(F)F)ccc1Cl	none
CN(c1cccnc1)c1ccc(NC(=O)Cc2c[nH]c3ccccc23)cc1-c1ccc(F)c(F)c1	ARFGAP1 inhibitor 25 (no result: EBNA-1 inh, ZTA counter) | ARFGAP1 confirm inactive
Cc1[nH]c2c(C)cccc2c1CCNC(=O)c1ccc2c(c1[N+](=O)[O-])C(=O)c1ccccc1C2=O	ARFGAP1 inhibitor 26 | ARFGAP1 confirm inactive
CC(=O)N1C[C@@H](CO)[C@@H]2C[C@H]1c1ccccc1N2C	none (no result: EBNA-1 inh, ZTA counter)
O=C(Cc1cn(Cc2ccccc2)c2ccccc12)Nc1ccc(Oc2cccnc2)cc1	none (no result: EBNA-1 inh, ZTA counter)
COc1ccc(-c2nc3cc(NC(=O)Cc4ccc(OC)c(OC)c4)ccc3o2)cc1	ARFGAP1 inhibitor 25 | ARFGAP1 confirm inactive
c1ccc(CCn2cnc3ccccc32)cc1	ARFGAP1 inhibitor 26 | ARFGAP1 confirm inactive
C[C@H](c1ccccc1)N1C[C@@H](COCc2ccccc2)Oc2cccc(N3CCCCC3)c2S1(=O)=O	none (no result: EBNA-1 inh, ZTA counter)
COc1cc(C(C#N)N2CCC(c3ccccc3)=N2)ccc1O (configuration not stated)	ARFGAP1 inhibitor 27 | ARFGAP1 confirm inactive
COC(=O)[C@]12C[C@H](CC(=O)N3CCOCC3)C(=O)N(CCC3=CCCCC3)C1=C[C@H](C(C)(C)C)O[C@@H]2C	none (no result: EBNA-1 inh, ZTA counter)
O=c1c(C(c2ccc(Cl)cc2)c2c(O)nc3n(c2=O)CCS3)c(O)nc2n1CCS2	none
CC(=O)n1c(=O)c2ccccc2c(=O)n1-c1ccccc1	ARFGAP1 inhibitor 32 | ARFGAP1 confirm inactive
CCC[C@@H]1CCCO[C@@](C(=O)NCCN2CCOCC2)(C(F)(F)F)C1	ARFGAP1 inhibitor 31 | ARFGAP1 confirm inactive
Cc1cc(-c2cc(NC=O)c3ncc(-c4cccc(C(=O)NCCN(C)C)c4)n3c2)cc(C)c1O	ARFGAP1 inhibitor 27 (no result: EBNA-1 inh, ZTA counter) | ARFGAP1 confirm 58
Cn1c(=O)c2c(-c3ccccc3F)c3c(nc2n(C)c1=O)-c1ccccc1C3O (configuration not stated)	ARFGAP1 inhibitor 25 | ARFGAP1 confirm inactive
CC(=O)Nc1ccc(-c2csc(NC(=O)Cc3ccccc3F)n2)cc1	none
COc1ccc(-c2c(-c3ccc(OCC(=O)NN)cc3O)n[nH]c2C(F)(F)F)cc1	ARFGAP1 inhibitor 32 | ARFGAP1 confirm inactive
Nc1[nH]c(C(=O)c2ccccc2)c(-c2ccccc2[N+](=O)[O-])c1C(=O)NCCc1c[nH]c2ccccc12	none (no result: EBNA-1 inh, ZTA counter)
CCSc1nnc(Cc2cc(=O)[nH]c(=O)[nH]2)n1-c1ccc(Cl)cc1	ARFGAP1 inhibitor 30 | ARFGAP1 confirm inactive
COc1ccccc1OCC(=O)NCC1CCCN(C(=O)c2ccccc2C(C)=O)C1 (configuration not stated)	ARFGAP1 inhibitor 28 | ARFGAP1 confirm inactive
C=CCc1ccc(O)c(-c2ccc(O)c(CC=C)c2)c1	ARFGAP1 inhibitor 36 | ARFGAP1 confirm inactive
NC(=O)CSc1nnc(-c2ccc3c(c2)OCO3)o1	none
COc1ccccc1Cc1c(-c2ccc(F)cc2)nc2c3ccccc3ccn12	none (no result: EBNA-1 inh, ZTA counter)
O=C(Nc1ccc(Cl)cc1)OCc1cn(-c2ccc(Cl)cc2)nn1	ASAP1 inh 78, ARFGAP1 inhibitor 68 | ARFGAP1 confirm 53
O=C(COc1ccc(Cl)cc1)Nc1ccc2c(c1)CCC2	ARFGAP1 inhibitor 30 | ARFGAP1 confirm inactive
COC(=O)[C@]12C[C@H](CC(=O)NCCCN3CCCC3=O)C(=O)N(Cc3ccccc3)C1=C[C@H](C(C)(C)C)O[C@@H]2C	none (no result: EBNA-1 inh, ZTA counter)
CCc1cccc(OCC(=O)Nc2ccc(S(=O)(=O)Nc3ccccn3)cc2)c1	none
COc1ccc(CNC(=O)CSc2nnc(C(F)(F)F)n2C)cc1	ARFGAP1 inhibitor 29 | ARFGAP1 confirm inactive
CCOC(=O)C1CCN(C(=O)c2ccc(OC)cc2OC)CC1	ARFGAP1 inhibitor 29 | ARFGAP1 confirm inactive
C[C@@H]1ON(C)[C@H]2C[C@H]3c4cc(Nc5ccccc5)ccc4CCN3C[C@@H]12	none (no result: EBNA-1 inh, ZTA counter)
C[C@H](CO)N1C[C@H](C)[C@H](CN(C)C(=O)Nc2cccc(F)c2)Oc2cc(C#CC3(O)CCCC3)ccc2S1(=O)=O	ARFGAP1 inhibitor 29 (no result: EBNA-1 inh, ZTA counter) | ARFGAP1 confirm inactive
COc1cc(/C=C2\SC(N)=NC2=O)ccc1OCC(=O)Nc1ccc(C)cc1	ARFGAP1 inhibitor 45 | ARFGAP1 confirm 72
COc1ccc(Br)cc1/C=N/NC(=O)c1cc(Br)ccc1O	none (no result: ASAP1 inh, ARFGAP1 inhibitor)
Cc1[nH]c2ccccc2c1CC(=O)Nc1ccc(Nc2ccccc2)cc1	ARFGAP1 inhibitor 29 (no result: EBNA-1 inh, ZTA counter) | ARFGAP1 confirm 25
CN1C(=O)c2ccc(NC(=O)c3c(C(=O)O)cccc3[N+](=O)[O-])cc2C1=O	ARFGAP1 inhibitor 26 | ARFGAP1 confirm inactive
COc1ccc(-c2cn[nH]c2-c2ccc(OCc3ccccc3)cc2O)cc1	none
COC(=O)c1cc2c(c3c4cc(C)ccc4n(S(=O)(=O)c4ccc(C)cc4)c13)C(=O)N(Cc1ccc(N(C)C)cc1)C2	none (no result: EBNA-1 inh, ZTA counter)
C[C@H](O)[C@@H]1CN2CCc3ccc(-c4ccc5c(c4)OCO5)cc3[C@@H]2C[C@@H]1N(C)C(=O)c1ccco1	none (no result: EBNA-1 inh, ZTA counter)
CCN1CCN(c2ccc(S(=O)(=O)N3CCOCC3)cc2NC(=O)c2cccc([N+](=O)[O-])c2)CC1	none (no result: EBNA-1 inh, ZTA counter)
CCCn1cc(NC(=O)c2cc(-c3ccccc3)on2)cn1	none
C/C(=N\N=C(/N)SC1CC(=O)N(c2ccc(Br)cc2)C1=O)c1cccs1 (configuration not stated)	ARFGAP1 inhibitor 27 | ARFGAP1 confirm inactive
CCc1nnc(NC(=O)CSc2nc3c(cc2C#N)CCC3)s1	none
COc1ccc(CN2c3ccccc3C(=O)CS2(=O)=O)cc1OC	none (no result: EBNA-1 inh, ZTA counter)
Nc1[nH]c(C(=O)c2ccccc2)c(-c2cccc3ccccc23)c1C(=O)NCc1ccc(F)c(F)c1	none (no result: EBNA-1 inh, ZTA counter)
Cc1ccc(S(=O)(=O)NCC(C)n2nc(C)cc2C)cc1 (configuration not stated)	none
O=c1c2ccccc2sn1-c1ccc(S(=O)(=O)N2CCCC2)cc1	none
